{
  "source": "ChEMBL document CHEMBL3046055",
  "about": "“Synthesis and herbicidal activity of novel N-(2,2,2)-trifluoroethylpyrazole derivatives” (J Agric Food Chem, 2010)",
  "key": {"[1]": {"test_system": "Zea mays", "assay": "Toxicity against Zea mays var. SHEN DAN 17 (maize) assessed induction of crop injury at 800 g ai/ha using pre-emergence treatment protocol under field trials conditions measured 30 days post soil treatment", "format": "organism-based", "conditions": "in vivo, other, 720 h", "outline": "(§1)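 Pre-emergence application to soil surface within 24 h after maize planting, at 300, 400, 600 or 800 g a.i. ha^-1. Fresh weight of aerial plant parts measured 30 days later; percentage inhibition calculated relative to water-sprayed control.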"}, "[2]": {"test_system": "Zea mays", "assay": "Toxicity against Zea mays var. SHEN DAN 17 (maize) assessed induction of crop injury at 400 g ai/ha using pre-emergence treatment protocol under field trials conditions measured 30 days post soil treatment", "format": "organism-based", "conditions": "in vivo, other, 720 h", "outline": "as §1"}, "[3]": {"test_system": "Zea mays", "assay": "Toxicity against Zea mays var. SHEN DAN 17 (maize) assessed induction of crop injury at 300 g ai/ha using pre-emergence treatment protocol under field trials conditions measured 30 days post soil treatment", "format": "organism-based", "conditions": "in vivo, other, 720 h", "outline": "as §1"}, "[4]": {"test_system": "Convolvulus arvensis", "assay": "Herbicidal activity against Convolvulus arvensis assessed as inhibition of fresh weed plant weights at 400 g ai/ha using pre-emergence treatment protocol under field trials conditions measured 30 days post soil treatment relative to untreated control", "format": "functional", "conditions": "720 h", "outline": "(§2)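 Field pre-emergence trial. Treatments were applied to the soil surface within 24 h after maize planting, at 300, 400, 600 and 800 g a.i. ha^-1. Fresh weight of aerial plant parts was measured 30 days later, and percent inhibition calculated relative to the water-sprayed control.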"}, "[5]": {"test_system": "Convolvulus arvensis", "assay": "Herbicidal activity against Convolvulus arvensis assessed as inhibition of fresh weed plant weights at 300 g ai/ha using pre-emergence treatment protocol under field trials conditions measured 30 days post soil treatment relative to untreated control", "format": "functional", "conditions": "720 h", "outline": "as §2"}, "[6]": {"test_system": "Portulaca oleracea", "assay": "Herbicidal activity against Portulaca oleracea assessed as inhibition of fresh weed plant weights at 600 g ai/ha using pre-emergence treatment protocol under field trials conditions measured 30 days post soil treatment relative to untreated control", "format": "functional", "conditions": "720 h", "outline": "as §2"}, "[7]": {"test_system": "Portulaca oleracea", "assay": "Herbicidal activity against Portulaca oleracea assessed as inhibition of fresh weed plant weights at 400 g ai/ha using pre-emergence treatment protocol under field trials conditions measured 30 days post soil treatment relative to untreated control", "format": "functional", "conditions": "720 h", "outline": "as §2"}, "[8]": {"test_system": "Eleusine indica", "assay": "Herbicidal activity against Eleusine indica assessed as inhibition of fresh weed plant weights at 800 g ai/ha using pre-emergence treatment protocol under field trials conditions measured 30 days post soil treatment relative to untreated control", "format": "functional", "conditions": "720 h", "outline": "as §2"}, "[9]": {"test_system": "Eleusine indica", "assay": "Herbicidal activity against Eleusine indica assessed as inhibition of fresh weed plant weights at 600 g ai/ha using pre-emergence treatment protocol under field trials conditions measured 30 days post soil treatment relative to untreated control", "format": "functional", "conditions": "720 h", "outline": "as §2"}, "[10]": {"test_system": "Eleusine indica", "assay": "Herbicidal activity against Eleusine indica assessed as inhibition of fresh weed plant weights at 300 g ai/ha using pre-emergence treatment protocol under field trials conditions measured 30 days post soil treatment relative to untreated control", "format": "functional", "conditions": "720 h", "outline": "as §2"}, "[11]": {"test_system": "Echinochloa crus-galli", "assay": "Herbicidal activity against Echinochloa crus-galli (barnyard grass) assessed as inhibition of fresh weed plant weights at 800 g ai/ha using pre-emergence treatment protocol under field trials conditions measured 30 days post soil treatment relative to untreated control", "format": "functional", "conditions": "720 h", "outline": "as §2"}, "[12]": {"test_system": "Echinochloa crus-galli", "assay": "Herbicidal activity against Echinochloa crus-galli (barnyard grass) assessed as inhibition of fresh weed plant weights at 600 g ai/ha using pre-emergence treatment protocol under field trials conditions measured 30 days post soil treatment relative to untreated control", "format": "functional", "conditions": "720 h", "outline": "as §2"}, "[13]": {"test_system": "Echinochloa crus-galli", "assay": "Herbicidal activity against Echinochloa crus-galli (barnyard grass) assessed as inhibition of fresh weed plant weights at 400 g ai/ha using pre-emergence treatment protocol under field trials conditions measured 30 days post soil treatment relative to untreated control", "format": "functional", "conditions": "720 h", "outline": "as §2"}, "[14]": {"test_system": "Echinochloa crus-galli", "assay": "Herbicidal activity against Echinochloa crus-galli (barnyard grass) assessed as inhibition of fresh weed plant weights at 300 g ai/ha using pre-emergence treatment protocol under field trials conditions measured 30 days post soil treatment relative to untreated control", "format": "functional", "conditions": "720 h", "outline": "as §2"}, "[15]": {"test_system": "Zea mays", "assay": "Toxicity against Zea mays var. SHEN DAN 17 (maize) assessed as inhibition of fresh weed plant weights at 600 g ai/ha using pre-emergence treatment protocol under greenhouse conditions relative to untreated control", "format": "organism-based", "conditions": "in vivo, other", "outline": "(§3)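 Pre-emergence test in plastic pots kept in a greenhouse at 22-25 °C. Fresh weight of aerial plant parts was measured 20 days later, and percent inhibition calculated relative to water-sprayed controls. Metolachlor served as the positive control. Three replicates were run per concentration.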"}, "[16]": {"test_system": "Echinochloa crus-galli", "assay": "Herbicidal activity against Echinochloa crus-galli (barnyard grass) assessed as inhibition of fresh weed plant weights at 300 g ai/ha using pre-emergence treatment protocol under greenhouse conditions relative to untreated control", "format": "functional", "outline": "as §3"}, "[17]": {"test_system": "Echinochloa crus-galli", "assay": "Herbicidal activity against Echinochloa crus-galli (barnyard grass) assessed as inhibition of fresh weed plant weights at 150 g ai/ha using pre-emergence treatment protocol under greenhouse conditions relative to untreated control", "format": "functional", "outline": "as §3"}, "[18]": {"test_system": "Digitaria sanguinalis", "assay": "Herbicidal activity against Digitaria sanguinalis (hairy crabgrass) assessed as inhibition of fresh weed plant weights at 150 g ai/ha using pre-emergence treatment protocol under greenhouse conditions relative to untreated control", "format": "functional", "outline": "as §3"}, "[19]": {"test_system": "Eleusine indica", "assay": "Herbicidal activity against Eleusine indica assessed as inhibition of fresh weed plant weights at 600 g ai/ha using pre-emergence treatment protocol under greenhouse conditions relative to untreated control", "format": "functional", "outline": "as §3"}, "[20]": {"test_system": "Eleusine indica", "assay": "Herbicidal activity against Eleusine indica assessed as inhibition of fresh weed plant weights at 300 g ai/ha using pre-emergence treatment protocol under greenhouse conditions relative to untreated control", "format": "functional", "outline": "as §3"}, "[21]": {"test_system": "Digitaria sanguinalis", "assay": "Herbicidal activity against Digitaria sanguinalis (hairy crabgrass) assessed as inhibition of fresh weed plant weights at 600 g ai/ha using pre-emergence treatment protocol under greenhouse conditions relative to untreated control", "format": "functional", "outline": "as §3"}, "[22]": {"test_system": "Digitaria sanguinalis", "assay": "Herbicidal activity against Digitaria sanguinalis (hairy crabgrass) assessed as inhibition of fresh weed plant weights at 600 g ai/ha using pre-emergence treatment protocol under field trials conditions measured 30 days post soil treatment relative to untreated control", "format": "functional", "conditions": "720 h", "outline": "as §2"}, "[23]": {"test_system": "Digitaria sanguinalis", "assay": "Herbicidal activity against Digitaria sanguinalis (hairy crabgrass) assessed as inhibition of fresh weed plant weights at 400 g ai/ha using pre-emergence treatment protocol under field trials conditions measured 30 days post soil treatment relative to untreated control", "format": "functional", "conditions": "720 h", "outline": "as §2"}, "[24]": {"test_system": "Brassica rapa subsp. oleifera", "assay": "Toxicity against Brassica rapa subsp. oleifera var. JING GUAN 1 assessed as inhibition of fresh weed plant weights at 600 g ai/ha using pre-emergence treatment protocol under greenhouse conditions relative to untreated control", "format": "organism-based", "conditions": "in vivo, other", "outline": "as §3"}, "[25]": {"test_system": "Brassica rapa subsp. oleifera", "assay": "Toxicity against Brassica rapa subsp. oleifera var. JING GUAN 1 assessed as inhibition of fresh weed plant weights at 300 g ai/ha using pre-emergence treatment protocol under greenhouse conditions relative to untreated control", "format": "organism-based", "conditions": "in vivo, other", "outline": "as §3"}, "[26]": {"test_system": "Brassica rapa subsp. oleifera", "assay": "Toxicity against Brassica rapa subsp. oleifera var. JING GUAN 1 assessed as inhibition of fresh weed plant weights at 150 g ai/ha using pre-emergence treatment protocol under greenhouse conditions relative to untreated control", "format": "organism-based", "conditions": "in vivo, other", "outline": "as §3"}, "[27]": {"test_system": "Echinochloa crus-galli", "assay": "Herbicidal activity against Echinochloa crus-galli (barnyard grass) assessed as inhibition of shoot growth at […] measured 7 days post treatment", "format": "functional", "design": "dose or concentration left out as unconfirmed", "conditions": "168 h, read-out: GI"}, "[28]": {"test_system": "Portulaca oleracea", "assay": "Herbicidal activity against Portulaca oleracea assessed as inhibition of shoot growth at […] measured 7 days post treatment", "format": "functional", "conditions": "168 h, read-out: GI", "outline": "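Petri-dish agar assay. A 10 g/L stock of compound in acetone was mixed into molten agar; the untreated control was agar without compound. Seeds were placed on the agar surface and the cups were covered with glass lids. Incubation was 25 ± 1 °C, 50-55% RH, 12 h light/12 h dark, for 7 days. Root and shoot lengths were measured and growth inhibition calculated against the control, in three replicates.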"}},
  "data": [
    {"smiles": "Cc1nn(CC(F)(F)F)c(CS(=O)(=O)C2=NOC(C)(C)C2)c1Cl", "values": [
      {"measurement": "Activity", "setting": "[1]", "value": 0, "unit": "%"},
      {"measurement": "Activity", "setting": "[2]", "value": 0, "unit": "%"},
      {"measurement": "Activity", "setting": "[3]", "value": 0, "unit": "%"},
      {"measurement": "inhibition at 400 g/ha", "setting": "[4]", "value": 16, "unit": "%"},
      {"measurement": "inhibition at 300 g/ha", "setting": "[5]", "value": 14, "unit": "%"},
      {"measurement": "inhibition at 600 g/ha", "setting": "[6]", "value": 95, "unit": "%"},
      {"measurement": "inhibition at 400 g/ha", "setting": "[7]", "value": 85, "unit": "%"},
      {"measurement": "inhibition at 800 g/ha", "setting": "[8]", "value": 99, "unit": "%"},
      {"measurement": "inhibition at 600 g/ha", "setting": "[9]", "value": 98, "unit": "%"},
      {"measurement": "inhibition at 300 g/ha", "setting": "[10]", "value": 97, "unit": "%"},
      {"measurement": "inhibition at 800 g/ha", "setting": "[11]", "value": 100, "unit": "%"},
      {"measurement": "inhibition at 600 g/ha", "setting": "[12]", "value": 100, "unit": "%"},
      {"measurement": "inhibition at 400 g/ha", "setting": "[13]", "value": 100, "unit": "%"},
      {"measurement": "inhibition at 300 g/ha", "setting": "[14]", "value": 100, "unit": "%"},
      {"measurement": "inhibition (INH)", "setting": "[15]", "value": 1, "unit": "%"},
      {"measurement": "inhibition at 300 g/ha", "setting": "[16]", "value": 100, "unit": "%"},
      {"measurement": "inhibition at 150 g/ha", "setting": "[17]", "value": 100, "unit": "%"},
      {"measurement": "inhibition at 150 g/ha", "setting": "[18]", "value": 86, "unit": "%"},
      {"measurement": "inhibition at 600 g/ha", "setting": "[19]", "value": 100, "unit": "%"},
      {"measurement": "inhibition at 300 g/ha", "setting": "[20]", "value": 99, "unit": "%"},
      {"measurement": "inhibition at 600 g/ha", "setting": "[21]", "value": 100, "unit": "%"},
      {"measurement": "inhibition at 600 g/ha", "setting": "[22]", "value": 100, "unit": "%"},
      {"measurement": "inhibition at 400 g/ha", "setting": "[23]", "value": 98, "unit": "%"},
      {"measurement": "inhibition (INH)", "setting": "[24]", "value": 11, "unit": "%"},
      {"measurement": "inhibition (INH)", "setting": "[25]", "value": 12, "unit": "%"},
      {"measurement": "inhibition (INH)", "setting": "[26]", "value": 7, "unit": "%"},
      {"measurement": "inhibition of growth", "setting": "[27]", "value": 84, "unit": "%"},
      {"measurement": "inhibition of growth at 100000 µg/mL", "setting": "[28]", "value": 54, "unit": "%"}
    ]}
  ]
}
